Starred links: 1 amine or outer side, 2 acyl side, 3 side chain; linkers in the order of their positions; H or OH if unused. Non-standard residues stand in square brackets, D forms with d. Residues, ends and D or L forms follow the SMILES beside them. X4 = O=C([C@H](Cc1cc[nH]n1)N[*:1])[*:2]; 2Thi = N[C@@H](Cc1cccs1)C(=O)O; Orn = NCCC[C@H](N)C(=O)O
Species on record: Rattus norvegicus
Test: Pressor activity in rat relative to angiotensin-2
Assay type: functional
Method in brief: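 Male rats, anesthetized with pentobarbital, nephrectomized and treated with pentolinium; blood pressure rise recorded after dosing. Peptides dissolved in normal saline with 0.1% polyvinylpyrrolidone, held in siliconized glass containers. Activity expressed relative to [Asn1,Val5]angiotensin II set at 100.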
Compound H-DRVYIRPF-OH has an Activity of 0.01%.
In the case of CC[C@H](C)[C@H](NC(=O)[C@H](Cc1ccc(O)cc1)NC(=O)[C@@H](NC(=O)[C@H](CCCNC(=N)N)NC(=O)[C@@H](N)CC(=O)O)C(C)C)C(=O)N[C@@H](Cc1cc[nH]n1)C(=O)N1CCC[C@H]1C(=O)N[C@@H](Cc1ccccc1)C(=O)O (H-DRVYI[X4]PF-OH), the Activity is reported as 57%.
In the case of CC[C@H](C)[C@H](NC(=O)[C@H](Cc1ccc(O)cc1)NC(=O)[C@@H](NC(=O)[C@H](CCCN=C(N)N)NC(=O)[C@@H](N)CC(=O)O)C(C)C)C(=O)N[C@@H](Cc1c[nH]cn1)C(=O)N1CCC[C@H]1C(=O)N[C@@H](Cc1ccccc1)C(=O)O, the Activity is reported as 4%.
H-DRVYIAPF-OH gave an Activity of 0.8%.
In the case of CC[C@H](C)[C@H](NC(=O)[C@H](Cc1ccc(O)cc1)NC(=O)[C@@H](NC(=O)[C@H](CCCN=C(N)N)NC(=O)[C@@H](N)CC(=O)O)C(C)C)C(=O)N[C@@H](Cc1cn(C)cn1)C(=O)N1CCC[C@H]1C(=O)N[C@@H](Cc1ccccc1)C(=O)O, the Activity is reported as 5%.
Compound H-DRVYILPF-OH has an Activity of 0.02%.
In the case of H-DRVYIEPF-OH, the Activity is reported as 0%.
Work on CC[C@H](C)[C@H](NC(=O)[C@H](Cc1ccc(O)cc1)NC(=O)[C@@H](NC(=O)[C@H](CCCNC(=N)N)NC(=O)[C@@H](N)CC(=O)O)C(C)C)C(=O)N[C@@H](Cc1cccs1)C(=O)N1CCC[C@H]1C(=O)N[C@@H](Cc1ccccc1)C(=O)O (H-DRVYI[2Thi]PF-OH) yielded an Activity of 10%.
CC[C@H](C)[C@H](NC(=O)[C@H](Cc1ccc(O)cc1)NC(=O)[C@@H](NC(=O)[C@H](CCCN=C(N)N)NC(=O)[C@@H](N)CC(=O)O)C(C)C)C(=O)N[C@@H](Cc1cncn1C)C(=O)N1CCC[C@H]1C(=O)N[C@@H](Cc1ccccc1)C(=O)O was tested, and the Activity was 0.05%.
For H-DRVYIFPF-OH, the Activity was 3%.
Compound CC[C@H](C)[C@H](NC(=O)[C@H](Cc1ccc(O)cc1)NC(=O)[C@@H](NC(=O)[C@H](CCCNC(=N)N)NC(=O)[C@@H](N)CC(=O)O)C(C)C)C(=O)N[C@@H](CCCN)C(=O)N1CCC[C@H]1C(=O)N[C@@H](Cc1ccccc1)C(=O)O (H-DRVYI[Orn]PF-OH) has an Activity of 0.03%.
H-DRVYIMPF-OH showed an Activity of 0.2%.
In the case of H-DRVYIKPF-OH, the Activity is reported as 0.1%.
